Reference: ChEMBL document CHEMBL1152831, “Synthesis and pharmacological screening of derivatives of isoxazolo[4,5-d]pyrimidine” (2008)

Tests used:
Assay type in all cases: functional
[1] = tested on: NCI-H522; test: Antitumor activity against human NCI-H522 cells
[2] = tested on: HCC 2998; test: Antitumor activity against human HCC2998 cells
[3] = tested on: CCRF-CEM; test: Antitumor activity against human CCRF-CEM cells
[4] = tested on: CAKI-1; test: Antitumor activity against human Caki1 cells
[5] = tested on: HCT-15; test: Antitumor activity against human HCT15 cells
[6] = tested on: LOX IMVI; test: Antitumor activity against human LOXIMVI cells
[7] = tested on: MOLT-4; test: Antitumor activity against human MOLT4 cells
[8] = tested on: U-251; test: Antitumor activity against human U251 cells
[9] = tested on: SK-MEL-2; test: Antitumor activity against human SK-MEL-2 cells
[10] = tested on: HOP-92; test: Antitumor activity against human HOP92 cells
[11] = tested on: K562; test: Antitumor activity against human K562 cells
[12] = tested on: SF-539; test: Antitumor activity against human SF539 cells
[13] = tested on: Splenocyte; test: Effect on cancavalin-A-induced proliferation in mouse splenocytes at 0.1 ug/ml assessed as proliferation rate by MTT assay
In short: (§1)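 Splenocytes from CBA mice were pressed through a screen into Hank's medium. Erythrocytes were lysed with 0.83% NH4Cl, cells washed twice and passed through cotton wool to remove dead cells. They were resuspended in RPMI 1640 with 10% FCS, L-glutamine, pyruvate and antibiotics. 2×10⁵ cells per well, Con A at 2.5 final, compounds across 0.1–10. After 3 days, MTT read as OD 550/630 nm. Mean of quadruplicate wells ±SE, Student's t-test.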

[14] = tested on: Splenocyte; test: Effect on cancavalin-A-induced proliferation in mouse splenocytes at 1 ug/ml assessed as proliferation rate by MTT assay; in short: as §1
[15] = tested on: Mus musculus; test: Effect on humoral immune response in sheep red blood cells-immunized CBA mouse spleen assessed as number of antibody forming unit per 10^6 viable cells at 100 ug, ip by local hemolysis assay
In short: (§2)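 Male and female CBA mice, 12 weeks old, immunized i.p. with 0.2 mL of 5% SRBC in 0.9% NaCl. Compounds (DMSO stock diluted in saline) were given i.p. 2 h later; controls received saline or diluted DMSO. Spleens were taken on day 4 and antibody-forming cells counted by local hemolysis assay per 10⁶ viable splenocytes. Mean of 5 mice per group ±SE, t-test.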

[16] = tested on: Mus musculus; test: Effect on delayed type hypersensitivity in sheep red blood cells-immunized CBA mouse assessed as foot-pad edema at 10 ug, ip
In short: (§3)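 Male and female CBA mice, 12 weeks old, sensitized i.v. with 10⁵ SRBCs in 0.2 mL. Compounds were dissolved in DMSO, then diluted in 0.9% NaCl, and given i.p. 2 h later. Controls received saline or diluted DMSO. On day 4, 10⁸ SRBCs in 0.05 mL were injected into the hind footpads. Footpad edema was measured by callipers 24 h later, minus the naive-mouse background. Mean ±SE, t-test.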

[17] = tested on: Mus musculus; test: Effect on humoral immune response in sheep red blood cells-immunized CBA mouse spleen assessed as number of antibody forming unit per 10^6 viable cells at 10 ug, ip by local hemolysis assay; in short: as §2
[18] = tested on: Splenocyte; test: Effect on cancavalin-A-induced proliferation in mouse splenocytes at 10 ug/ml assessed as proliferation rate by MTT assay; in short: as §1
[19] = tested on: Mus musculus; test: Effect on delayed type hypersensitivity in sheep red blood cells-immunized CBA mouse assessed as foot-pad edema at 100 ug, ip; in short: as §3
[20] = read-out: Log10GI50 (converted)
[21] = read-out: Log10LC50 (converted)

With Nc1c(-c2nnco2)noc1C(=O)c1ccccc1 the GI50 [1, 20] was 33.9 µM, the CC50 [1, 21] was > 100 µM and the TGI ([1]; read-out: Log10TGI (converted)) was > 100 µM. The GI50 [2, 20] was 26.9 µM, the CC50 [2, 21] was > 100 µM and the TGI ([2]; read-out: Log10TGI (converted)) was 95.5 µM. The GI50 [3, 20] was 18.2 µM, the CC50 [3, 21] was > 100 µM and the TGI ([3]; read-out: Log10TGI (converted)) was > 100 µM. For the same compound, the GI50 [4, 20] was 21.9 µM, the CC50 [4, 21] was > 100 µM and the TGI ([4]; read-out: Log10TGI (converted)) was > 100 µM. For the same compound, the GI50 [5, 20] was 29.5 µM, the CC50 [5, 21] was > 100 µM and the TGI ([5]; read-out: Log10TGI (converted)) was > 100 µM. The GI50 [6, 20] was 28.8 µM, the CC50 [6, 21] was > 100 µM and the TGI ([6]; read-out: Log10TGI (converted)) was > 100 µM. For the same compound, the GI50 [7, 20] was 56.2 µM, the CC50 [7, 21] was > 100 µM and the TGI ([7]; read-out: Log10TGI (converted)) was > 100 µM. The GI50 [8, 20] was 16.2 µM, the CC50 [8, 21] was > 100 µM and the TGI ([8]; read-out: Log10TGI (converted)) was 69.2 µM. The GI50 [9, 20] was 33.1 µM, the CC50 [9, 21] was > 100 µM and the TGI ([9]; read-out: Log10TGI (converted)) was > 100 µM. The GI50 [10, 20] was 30.9 µM, the CC50 [10, 21] was > 100 µM and the TGI ([10]; read-out: Log10TGI (converted)) was 97.7 µM. For the same compound, the GI50 [11, 20] was 57.5 µM, the CC50 [11, 21] was > 100 µM and the TGI ([11]; read-out: Log10TGI (converted)) was > 100 µM. The GI50 [12, 20] was 2.75 µM, the CC50 [12, 21] was 64.6 µM and the TGI ([12]; read-out: Log10TGI (converted)) was 22.4 µM.
Cc1nc(-c2ccccc2)c2onc(-c3nnc(C(=O)NCc4cccnc4)o3)c2n1 gave an OD [13] of 0.483, an OD [14] of 0.479 and an Activity [15] of 545. The Activity [16] was 5.9, the Activity [17] was 1660 and the OD [18] was 0.482. For the same compound, the Activity [19] was 3.5.
For Nc1c(-c2nnc(C(=O)NCc3ccncc3)o2)noc1C(=O)c1ccccc1, the OD [13] was 0.442, the OD [14] was 0.401 and the Activity [15] was 574. It also gave an Activity [16] of 7.9, an Activity [17] of 1361 and an OD [18] of 0.371. The Activity [19] was 4.9.
Compound C/C=C/C[C@@H](C)[C@@H](O)[C@H]1C(=O)N[C@@H](CC)C(=O)N(C)CC(=O)N(C)[C@@H](CC(C)C)C(=O)N[C@@H](C(C)C)C(=O)N(C)[C@@H](CC(C)C)C(=O)N[C@@H](C)C(=O)N[C@H](C)C(=O)N(C)[C@@H](CC(C)C)C(=O)N(C)[C@@H](CC(C)C)C(=O)N(C)[C@@H](C(C)C)C(=O)N1C [CYCLOSPORINE] has an OD [13] of 0.07, an OD [14] of 0.046 and an Activity [15] of 953. It also gave an Activity [16] of 6.1, an Activity [17] of 1617 and an OD [18] of 0.001.
